pKd: −log10 of the molar value. Values after ≈ are worked out from the molar mass of the structure shown. Where a SMILES comes first, the peptide text is derived from it. [ ]: non-standard residue; d: D form. The star is where a group is joined. Bip = N[C@@H](Cc1ccc(-c2ccccc2)cc1)C(=O)O; NHPhenethyl = c1ccc(CCN*)cc1; NHBn = c1ccc(CN*)cc1; NHiPr = CC(C)N*
Legend:
[1] = tested on: Staphylococcus aureus; assay: Antibacterial activity against Staphylococcus aureus ATCC 25923 by microdilution method; format: functional
Procedure, shortened: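 Standard broth microdilution MIC against S. aureus ATCC 25923, without albumin. Run in triplicate.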

[2] = tested on: Staphylococcus aureus; assay: Antibacterial activity against Staphylococcus aureus ATCC 25923 in presence of BSA 1 by microdilution method; format: functional
Procedure, shortened: (§1)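 Standard broth microdilution MIC against S. aureus ATCC 25923 with albumin in the assay at 0.55 mM. Albumin grades: BSA I, essentially fatty acid and globulin free, ≥99%. BSA II ≥96%. HSA I, essentially fatty acid free, ~99%. HSA II ≥96%. Run in duplicate.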

[3] = Binding affinity to BSA 1 by isothermal titration calorimetry; set-up: species or system Bos taurus
Procedure, shortened: (§2)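 ITC at 25 °C with 1 mL cell. Peptide (2.1 mM) injected in 20 aliquots of 5 µL, 400 s apart, into stirred (200 rpm) albumin (0.11 mM) in 50 mM Tris-HCl, 10 mM CaCl₂, pH 8.2. Dilution heats from peptide-into-buffer titrations were subtracted. First injection excluded. Isotherm fitted to a one-site model; KD = 1/Ka.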

[4] = Binding affinity to HSA 1 by isothermal titration calorimetry; set-up: species or system Homo sapiens; procedure, shortened: as §2
[5] = Binding affinity to HSA 2 by isothermal titration calorimetry; set-up: species or system Homo sapiens; procedure, shortened: as §2
[6] = Binding affinity to BSA 2 by isothermal titration calorimetry; set-up: species or system Bos taurus; procedure, shortened: as §2
[7] = tested on: Staphylococcus aureus; assay: Antibacterial activity against Staphylococcus aureus ATCC 25923 in presence of HSA 1 by microdilution method; format: functional; procedure, shortened: as §1
[8] = tested on: Staphylococcus aureus; assay: Antibacterial activity against Staphylococcus aureus ATCC 25923 in presence of HSA 2 by microdilution method; format: functional; procedure, shortened: as §1
[9] = tested on: Staphylococcus aureus; assay: Antibacterial activity against Staphylococcus aureus ATCC 25923 in presence of BSA 2 by microdilution method; format: functional; procedure, shortened: as §1

MIC [1] | MIC [2] | pKd [3] | pKd [4] | pKd [5] | pKd [6] | MIC [7] | MIC [8] | MIC [9] | Compound
4 µg/mL (≈ 5.96 µM) | 31 µg/mL | 4.91 | – | – | – | – | – | – | C[C@H](CNC(=O)[C@H](CCCNC(=N)N)NC(=O)[C@H](Cc1ccc(-c2ccccc2)cc1)NC(=O)[C@@H](N)CCCNC(=N)N)c1ccccc1
2 µg/mL (≈ 2.73 µM) | 13 µg/mL | 5.00 | 4.98 | 4.80 | 4.91 | 6 µg/mL | 11 µg/mL | 6 µg/mL | N=C(N)NCCC[C@H](NC(=O)[C@H](Cc1ccc(-c2ccccc2)cc1)NC(=O)[C@@H](N)CCCNC(=N)N)C(=O)N(Cc1ccccc1)Cc1ccccc1
2 µg/mL (≈ 2.98 µM) | 25 µg/mL | 4.65 | – | – | – | – | – | – | N=C(N)NCCC[C@H](NC(=O)[C@H](Cc1ccc(-c2ccccc2)cc1)NC(=O)[C@@H](N)CCCNC(=N)N)C(=O)NCCCc1ccccc1
47 µg/mL (≈ 79 µM) | 110 µg/mL | 4.85 | 4.97 | 4.74 | 4.84 | 113 µg/mL | 100 µg/mL | 80 µg/mL | CC(C)NC(=O)[C@H](CCCNC(=N)N)NC(=O)[C@H](Cc1ccc(-c2ccccc2)cc1)NC(=O)[C@@H](N)CCCNC(=N)N (H-Arg-[Bip]-Arg-NHiPr)
5 µg/mL (≈ 7.45 µM) | 38 µg/mL | 4.76 | – | – | – | – | – | – | CCN(Cc1ccccc1)C(=O)[C@H](CCCNC(=N)N)NC(=O)[C@H](Cc1ccc(-c2ccccc2)cc1)NC(=O)[C@@H](N)CCCNC(=N)N
4 µg/mL (≈ 5.96 µM) | 31 µg/mL | 4.91 | – | – | – | – | – | – | C[C@@H](CNC(=O)[C@H](CCCNC(=N)N)NC(=O)[C@H](Cc1ccc(-c2ccccc2)cc1)NC(=O)[C@@H](N)CCCNC(=N)N)c1ccccc1
7 µg/mL (≈ 10.7 µM) | 38 µg/mL | 5.17 | – | – | – | – | – | – | CN(Cc1ccccc1)C(=O)[C@H](CCCNC(=N)N)NC(=O)[C@H](Cc1ccc(-c2ccccc2)cc1)NC(=O)[C@@H](N)CCCNC(=N)N
4 µg/mL (≈ 6.09 µM) | 47 µg/mL | 4.95 | – | – | – | – | – | – | N=C(N)NCCC[C@H](NC(=O)[C@H](Cc1ccc(-c2ccccc2)cc1)NC(=O)[C@@H](N)CCCNC(=N)N)C(=O)NCCc1ccccc1 (H-Arg-[Bip]-Arg-NHPhenethyl)

Compound | MIC [1] | MIC [2] | pKd [3] | pKd [4] | pKd [5] | pKd [6] | MIC [7] | MIC [8] | MIC [9]
N=C(N)NCCC[C@H](NC(=O)[C@H](Cc1ccc(-c2ccccc2)cc1)NC(=O)[C@@H](N)CCCNC(=N)N)C(=O)NCc1ccccc1 (H-Arg-[Bip]-Arg-NHBn) | 5 µg/mL (≈ 7.78 µM) | 47 µg/mL | 5.37 | 4.80 | 4.81 | 4.89 | 40 µg/mL | 80 µg/mL | 30 µg/mL
